What was measured:
Assay type in all cases: functional
MOLT-4 = test: Anticancer activity against human MOLT4 cells assessed as cell growth at 10^-5 M after 48 hrs by SRB assay; settings: MOLT-4, 48 h, read-out: Activity
NCI-H522 = test: Anticancer activity against human NCI-H522 cells assessed as cell growth at 10^-5 M after 48 hrs by SRB assay; settings: NCI-H522, 48 h, read-out: Activity
SR = test: Anticancer activity against human SR cells assessed as cell growth at 10^-5 M after 48 hrs by SRB assay; settings: read-out: Activity
Method in brief: (§1)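 NCI-60 single-dose screen: cells in RPMI 1640 with 5% FBS and 2 mM L-glutamine, plated at 5000–40,000 cells/well by doubling time, and preincubated 24 h at 37 °C. Compound given at one concentration from DMSO stock. Cells TCA-fixed and SRB-stained, absorbance at 515 nm. Percent growth relative to time-zero and untreated controls; inhibition % = 100 − growth %.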

HOP-62 = test: Anticancer activity against human HOP62 cells assessed as cell growth at 10^-5 M after 48 hrs by SRB assay; settings: HOP-62, 48 h, read-out: Activity
Method in brief: (§2)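 NCI-60 single-dose screen at one concentration. Cells grown in RPMI 1640 with 5% FBS and 2 mM L-glutamine, plated at 5000–40,000 cells/well, and pre-incubated 24 h at 37 °C in 5% CO2 before DMSO-dissolved drug was added. Cells fixed with TCA, SRB-stained, absorbance read at 515 nm. Percent growth calculated against time-zero and untreated control plates.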

COLO 205 = test: Anticancer activity against human COLO205 cells assessed as cell growth at 10^-5 M after 48 hrs by SRB assay; settings: COLO 205, 48 h, read-out: Activity; method in brief: as §2
HOP-92 = test: Anticancer activity against human HOP92 cells assessed as cell growth at 10^-5 M after 48 hrs by SRB assay; settings: HOP-92, 48 h, read-out: Activity; method in brief: as §2
HCT-116 = test: Anticancer activity against human HCT116 cells assessed as cell growth at 10^-5 M after 48 hrs by SRB assay; settings: HCT-116, 48 h, read-out: Activity; method in brief: as §2
UACC-257 = test: Anticancer activity against human UACC257 cells assessed as cell growth at 10^-5 M after 48 hrs by SRB assay; settings: UACC-257, 48 h, read-out: Activity; method in brief: as §1
RXF 393 = test: Anticancer activity against human RXF393 cells assessed as cell growth at 10^-5 M after 48 hrs by SRB assay; settings: RXF 393, 48 h, read-out: Activity
CCRF-CEM = test: Anticancer activity against human CCRF-CEM cells assessed as cell growth at 10^-5 M after 48 hrs by SRB assay; settings: read-out: Activity; method in brief: as §2
BT-549 = test: Anticancer activity against human BT549 cells assessed as cell growth at 10^-5 M after 48 hrs by SRB assay; settings: BT-549, 48 h, read-out: Activity; method in brief: as §2
SW-620 = test: Anticancer activity against human SW620 cells assessed as cell growth at 10^-5 M after 48 hrs by SRB assay; settings: SW-620, 48 h, read-out: Activity; method in brief: as §1
NCI-H322M = test: Anticancer activity against human NCI-H322M cells assessed as cell growth at 10^-5 M after 48 hrs by SRB assay; settings: read-out: Activity
NCI-H23 = test: Anticancer activity against human NCI-H23 cells assessed as cell growth at 10^-5 M after 48 hrs by SRB assay; settings: NCI-H23, 48 h, read-out: Activity
SK-MEL-2 = test: Anticancer activity against human SK-MEL-2 cells assessed as cell growth at 10^-5 M after 48 hrs by SRB assay; settings: SK-MEL-2, 48 h, read-out: Activity
M14 = test: Anticancer activity against human M14 cells assessed as cell growth at 10^-5 M after 48 hrs by SRB assay; settings: M14, 48 h, read-out: Activity; method in brief: as §2
MCF7 = test: Anticancer activity against human MCF7 cells assessed as cell growth at 10^-5 M after 48 hrs by SRB assay; settings: MCF7, 48 h, read-out: Activity; method in brief: as §2
A549 = test: Anticancer activity against human A549 cells assessed as cell growth at 10^-5 M after 48 hrs by SRB assay; settings: A549, 48 h, read-out: Activity; method in brief: as §2
SK-MEL-5 = test: Anticancer activity against human SK-MEL-5 cells assessed as cell growth at 10^-5 M after 48 hrs by SRB assay; settings: SK-MEL-5, 48 h, read-out: Activity
T47D = test: Anticancer activity against human T47D cells assessed as cell growth at 10^-5 M after 48 hrs by SRB assay; settings: read-out: Activity; method in brief: as §1
EKVX = test: Anticancer activity against human EKVX cells assessed as cell growth at 10^-5 M after 48 hrs by SRB assay; settings: read-out: Activity; method in brief: as §2
UO-31 = test: Anticancer activity against human UO31 cells assessed as cell growth at 10^-5 M after 48 hrs by SRB assay; settings: UO-31, 48 h, read-out: Activity; method in brief: as §1
MDA-MB-231 = test: Anticancer activity against human MDA-MB-231 cells assessed as cell growth at 10^-5 M after 48 hrs by SRB assay; settings: MDA-MB-231, 48 h, read-out: Activity; method in brief: as §2
NCI/ADR-RES = test: Anticancer activity against human NCI/ADR-RES cells assessed as cell growth at 10^-5 M after 48 hrs by SRB assay; settings: read-out: Activity
SF-539 = test: Anticancer activity against human SF539 cells assessed as cell growth at 10^-5 M after 48 hrs by SRB assay; settings: SF-539, 48 h, read-out: Activity
HT-29 = test: Anticancer activity against human HT-29 cells assessed as cell growth at 10^-5 M after 48 hrs by SRB assay; settings: HT-29, 48 h, read-out: Activity; method in brief: as §2
NCI-H460 = test: Anticancer activity against human NCI-H460 cells assessed as cell growth at 10^-5 M after 48 hrs by SRB assay; settings: NCI-H460, 48 h, read-out: Activity
IGROV-1 = test: Anticancer activity against human IGROV1 cells assessed as cell growth at 10^-5 M after 48 hrs by SRB assay; settings: IGROV-1, 48 h, read-out: Activity; method in brief: as §2
OVCAR-4 = test: Anticancer activity against human OVCAR4 cells assessed as cell growth at 10^-5 M after 48 hrs by SRB assay; settings: OVCAR-4, 48 h, read-out: Activity
MDA-MB-468 = test: Anticancer activity against human MDA-MB-468 cells assessed as cell growth at 10^-5 M after 48 hrs by SRB assay; settings: MDA-MB-468, 48 h, read-out: Activity
SNB-19 = test: Anticancer activity against human SNB19 cells assessed as cell growth at 10^-5 M after 48 hrs by SRB assay; settings: SNB-19, 48 h, read-out: Activity
UACC-62 = test: Anticancer activity against human UACC62 cells assessed as cell growth at 10^-5 M after 48 hrs by SRB assay; settings: UACC-62, 48 h, read-out: Activity; method in brief: as §1

SMILES	growth at 10 µM (MOLT-4) [%]	growth at 10 µM (NCI-H522) [%]	growth at 10 µM (SR) [%]	growth at 10 µM (HOP-62) [%]	growth at 10 µM (COLO 205) [%]	growth at 10 µM (HOP-92) [%]	growth at 10 µM (HCT-116) [%]	growth at 10 µM (UACC-257) [%]	growth at 10 µM (RXF 393) [%]	growth at 10 µM (CCRF-CEM) [%]	growth at 10 µM (BT-549) [%]	growth at 10 µM (SW-620) [%]	growth at 10 µM (NCI-H322M) [%]	growth at 10 µM (NCI-H23) [%]	growth at 10 µM (SK-MEL-2) [%]	growth at 10 µM (M14) [%]	growth at 10 µM (MCF7) [%]	growth at 10 µM (A549) [%]	growth at 10 µM (SK-MEL-5) [%]	growth at 10 µM (T47D) [%]	other results
COc1cccc(-c2nc3sccn3c2-c2ccnc(NCCNC(=O)c3ccc(N4CCOCC4)c(C(F)(F)F)c3)n2)c1	50.8	60.6	76.7	99.4	69	85.1	82.6	87.7	78.5	54.6	74.8	108	101	102	86.5	62.1	90.9	76.2	57.2	67	growth at 10 µM (EKVX): 74.1%; growth at 10 µM (UO-31): 58.2%; growth at 10 µM (MDA-MB-231): 94.2%; growth at 10 µM (NCI/ADR-RES): 69.6%; growth at 10 µM (SF-539): 79%; growth at 10 µM (HT-29): 50%; growth at 10 µM (NCI-H460): 77.7%; growth at 10 µM (IGROV-1): 68.6%; growth at 10 µM (OVCAR-4): 102%; growth at 10 µM (MDA-MB-468): 90.5%; growth at 10 µM (SNB-19): 105%; growth at 10 µM (UACC-62): 41.3%
COc1cccc(-c2nc3sccn3c2-c2ccnc(NCCNC(=O)c3cc(N4CCOCC4)cc(C(F)(F)F)c3)n2)c1	60	69.5	80.7	112	73.3	59.1	75.6	89.5	72.6	49.4	81.1	109	96.6	110	76.2	65.3	84.9	82.2	66.2	86.3	growth at 10 µM (EKVX): 84.8%; growth at 10 µM (UO-31): 60.2%; growth at 10 µM (MDA-MB-231): 80.4%; growth at 10 µM (NCI/ADR-RES): 76.5%; growth at 10 µM (SF-539): 101%; growth at 10 µM (HT-29): 58.5%; growth at 10 µM (NCI-H460): 95.6%; growth at 10 µM (IGROV-1): 67.5%; growth at 10 µM (OVCAR-4): 107%; growth at 10 µM (MDA-MB-468): 98.1%; growth at 10 µM (SNB-19): 103%; growth at 10 µM (UACC-62): 50.9%
O=C(NCCNc1nccc(-c2c(-c3cccc(O)c3)nc3sccn23)n1)c1ccccc1	67.1	72.7	68	119	48.5	58.6	42.5	11.3	62.6	47.3	61.4	78.2	101	82.6	45.5	15.3	38.1	56.3	40.2	58.6	growth at 10 µM (EKVX): 94.2%; growth at 10 µM (UO-31): 87.7%; growth at 10 µM (MDA-MB-231): 80%; growth at 10 µM (NCI/ADR-RES): 99.7%; growth at 10 µM (SF-539): 73.2%; growth at 10 µM (HT-29): 65.4%; growth at 10 µM (NCI-H460): 42.4%; growth at 10 µM (IGROV-1): 57.4%; growth at 10 µM (OVCAR-4): 98%; growth at 10 µM (MDA-MB-468): 54.7%; growth at 10 µM (SNB-19): 91.1%; growth at 10 µM (UACC-62): 0.9%

From ChEMBL document CHEMBL1914423, “New imidazo[2,1-b]thiazole derivatives: synthesis, in vitro anticancer evaluation, and in silico studies” (Eur J Med Chem, 2011)
